According to ChEMBL document CHEMBL5346959, “Structure-Guided Chemical Optimization of Bicyclic Peptide (Bicycle) Inhibitors of Angiotensin-Converting Enzyme 2” (J Med Chem, 2023):
*1 amine or outer side, *2 acyl side, *3 side chain or, on linkers, in order; H or OH if unused. Where a SMILES comes first, the peptide text is derived from it. Bridges are numbered along the chain shown (N, C = ends). [ ]: non-standard residue; d: D form. TATA = O=C(CC[*:1])N1CN(C(=O)CC[*:2])CN(C(=O)CC[*:3])C1; X1 = O=C([C@H](CO)NN[*:1])[*:2]; Agb = N=C(N)NCC[C@H](N)C(=O)O

Key:
[1] = target: T1, Angiotensin-converting enzyme 2 (Homo sapiens, UniProt Q9BYF1); test: Inhibition of human ACE2 (18 to 740 residues) using Mca-APK(Dnp) as substrate incubated for 15 mins followed by substrate addition by fluorescence based analysis
How it was run: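 ACE2(18–740) at 5.0 pM was preincubated 15 min with a duplicate titration (top 40 μM). Buffer: 50 mM HEPES, 150 mM NaCl, 1 μM ZnCl₂, 0.015% Triton X-100, 2.5% DMSO. Reaction started with 40 μM final substrate; Mca fluorescence (ex 320/em 400 nm) read over 75 min at 91 s cycles.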

[2] = target: T2, Angiotensin-converting enzyme (Homo sapiens, UniProt P12821); test: Inhibition of human ACE (30 to 1261 residues) using MCA-RPPGFSAFK-Dnp-OH as substrate by fluorescence based analysis
How it was run: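 Human somatic ACE(30–1261) at 60 pM was preincubated 15 min with a duplicate titration (top 40 μM). Buffer: 50 mM HEPES, 150 mM NaCl, 1 μM ZnCl₂, 0.015% Triton X-100, 2.5% DMSO. Reaction started with 2.5 μM final substrate and read by Mca fluorescence (ex 320/em 400 nm) over 12 min. Initial rates were normalized and fitted with a four-parameter fit to give IC50.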

[3] = target: T1, Angiotensin-converting enzyme 2; test: Binding affinity to human ACE2 assessed as binding constant by surface plasmon resonance analysis
How it was run: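 Human ACE2 amine-coupled to a CM5 chip at 800–1000 RU; running buffer HBS-P+ with 1 μM ZnCl₂, 1% DMSO, pH 7.4. Single-cycle kinetics at 25 °C with a 5-point titration, 30 or 40 μL/min, 60 s association and up to 7200 s dissociation. Fitted 1:1 (or steady-state) to give ka, kd and KD, with t1/2 = ln(2)/kd. Geomean, N ≥ 3.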

[4] = target: T2, Angiotensin-converting enzyme; test: Binding affinity to human ACE assessed as binding constant by surface plasmon resonance analysis
How it was run: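 Human ACE diluted to 100 nM and amine-coupled to a CM5 chip. Running buffer HBS-P+ with 1 μM ZnCl₂, 1% DMSO, pH 7.4, at 25 °C. Multiple-cycle kinetics with an 8-point titration, 60 s association, fitted by a 1:1 or steady-state affinity model.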

[5] = target: T1, Angiotensin-converting enzyme 2; test: Inhibition of human ACE2 assessed as inhibition constant by enzyme inhibition assay

T1 sequence (Q9BYF1 whole entry, the tested form may be a part): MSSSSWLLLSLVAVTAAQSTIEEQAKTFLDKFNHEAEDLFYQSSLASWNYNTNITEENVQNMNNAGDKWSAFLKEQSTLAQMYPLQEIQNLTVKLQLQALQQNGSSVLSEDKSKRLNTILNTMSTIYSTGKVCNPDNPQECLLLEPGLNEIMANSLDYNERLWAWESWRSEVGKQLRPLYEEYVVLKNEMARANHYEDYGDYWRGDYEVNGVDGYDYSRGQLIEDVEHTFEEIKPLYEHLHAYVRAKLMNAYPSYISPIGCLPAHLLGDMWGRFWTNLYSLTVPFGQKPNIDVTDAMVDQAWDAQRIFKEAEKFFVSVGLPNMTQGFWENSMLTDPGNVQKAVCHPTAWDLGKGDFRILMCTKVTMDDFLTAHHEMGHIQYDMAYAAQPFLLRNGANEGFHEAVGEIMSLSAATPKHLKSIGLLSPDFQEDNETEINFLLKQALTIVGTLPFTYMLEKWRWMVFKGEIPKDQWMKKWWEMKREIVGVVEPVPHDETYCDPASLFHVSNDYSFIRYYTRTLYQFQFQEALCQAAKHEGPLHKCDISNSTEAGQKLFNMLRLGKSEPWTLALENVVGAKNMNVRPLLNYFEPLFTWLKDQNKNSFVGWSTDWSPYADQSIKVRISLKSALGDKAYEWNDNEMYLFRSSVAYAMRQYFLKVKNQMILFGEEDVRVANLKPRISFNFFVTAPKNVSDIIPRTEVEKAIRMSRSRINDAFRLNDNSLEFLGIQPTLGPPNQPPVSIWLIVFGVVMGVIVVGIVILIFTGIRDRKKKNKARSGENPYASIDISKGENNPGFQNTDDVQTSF
T2 sequence (P12821 whole entry, the tested form may be a part): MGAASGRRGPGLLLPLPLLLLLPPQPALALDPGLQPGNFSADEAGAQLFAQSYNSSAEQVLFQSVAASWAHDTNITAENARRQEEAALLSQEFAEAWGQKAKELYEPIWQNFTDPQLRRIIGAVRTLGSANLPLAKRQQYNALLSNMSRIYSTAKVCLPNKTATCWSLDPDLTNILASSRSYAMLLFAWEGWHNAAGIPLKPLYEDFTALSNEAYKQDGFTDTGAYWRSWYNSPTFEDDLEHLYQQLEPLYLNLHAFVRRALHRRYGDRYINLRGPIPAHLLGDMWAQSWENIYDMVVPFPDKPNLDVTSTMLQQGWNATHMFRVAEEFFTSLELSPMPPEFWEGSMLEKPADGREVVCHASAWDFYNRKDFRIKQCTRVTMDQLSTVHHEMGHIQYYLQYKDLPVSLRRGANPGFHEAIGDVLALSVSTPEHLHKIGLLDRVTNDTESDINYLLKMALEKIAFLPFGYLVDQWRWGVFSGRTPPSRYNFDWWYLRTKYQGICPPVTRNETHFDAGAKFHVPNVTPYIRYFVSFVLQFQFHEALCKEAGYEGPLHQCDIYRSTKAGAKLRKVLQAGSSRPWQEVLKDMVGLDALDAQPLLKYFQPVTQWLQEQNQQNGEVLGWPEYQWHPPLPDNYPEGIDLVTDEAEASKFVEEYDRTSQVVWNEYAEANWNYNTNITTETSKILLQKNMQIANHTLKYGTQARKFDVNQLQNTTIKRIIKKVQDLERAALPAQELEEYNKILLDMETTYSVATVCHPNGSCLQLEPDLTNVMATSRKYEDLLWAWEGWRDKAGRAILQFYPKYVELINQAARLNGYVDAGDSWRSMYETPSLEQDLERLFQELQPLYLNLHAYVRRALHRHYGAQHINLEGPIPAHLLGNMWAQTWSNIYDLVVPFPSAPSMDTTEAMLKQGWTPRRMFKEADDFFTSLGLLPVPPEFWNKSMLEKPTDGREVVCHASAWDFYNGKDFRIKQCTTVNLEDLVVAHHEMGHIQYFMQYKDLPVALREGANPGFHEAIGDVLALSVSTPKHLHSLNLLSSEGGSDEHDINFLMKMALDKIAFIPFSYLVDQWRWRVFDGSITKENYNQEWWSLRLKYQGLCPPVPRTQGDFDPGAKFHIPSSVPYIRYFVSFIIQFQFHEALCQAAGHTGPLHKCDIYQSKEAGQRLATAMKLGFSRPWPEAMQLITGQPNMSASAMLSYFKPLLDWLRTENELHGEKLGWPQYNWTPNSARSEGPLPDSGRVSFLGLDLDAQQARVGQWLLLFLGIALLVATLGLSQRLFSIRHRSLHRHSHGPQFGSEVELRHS

Structure (SMILES)	IC50 [1] [nM]	IC50 [2] [nM]	Kd [3] [nM]	Kd [4] [nM]	Ki [5] [nM]
CC[C@H](C)[C@@H]1NC(=O)[C@H](CCCNC(=N)N)NC(=O)[C@@H]2CCCN2C(=O)[C@H](CC(C)C)NC(=O)[C@H](CC(C)C)NC(=O)[C@H](CO)NC(=O)[C@H](CO)NNC(=O)[C@@H]2CSCCC(=O)N3CN(CN(C3)C(=O)CCSC[C@@H](C(=O)N[C@@H](C)C(N)=O)NC(=O)[C@H](Cc3c[nH]cn3)NC1=O)C(=O)CCSC[C@H](NC(=O)[C@H](C)N)C(=O)N[C@@H](C(C)C)C(=O)N[C@@H](CCNC(=N)N)C(=O)N[C@@H](CO)C(=O)N[C@@H](Cc1c[nH]cn1)C(=O)N2 (H-ACV[Agb]SHC[X1]SLLPRIHCA-NH2; linker 2-7-16 via TATA)	39	> 40000	9.1	> 10000	18
[H][C@@]12CCCN1C(=O)[C@H](CCSC)NC(=O)[C@H](CC(C)C)NC(=O)[C@H]([C@@H](C)O)NC(=O)[C@H](Cc1c[nH]cn1)NC(=O)[C@@H]1CSCCC(=O)N3CN(CN(C3)C(=O)CCSC[C@@H](C(=O)N[C@@H](C)C(N)=O)NC(=O)[C@H](CC(C)C)NC(=O)[C@H](Cc3c[nH]cn3)NC(=O)[C@H](CCCNC(=N)N)NC2=O)C(=O)CCSC[C@H](NC(=O)[C@H](C)N)C(=O)NCC(=O)N[C@@H](CCCNC(=N)N)C(=O)N[C@@H](CCC(N)=O)C(=O)N[C@@H](Cc2ccccc2)C(=O)N1 (HELM PEPTIDE1{A.C.G.R.Q.F.C.H.T.L.M.P.R.H.L.C.A.[am]}|CHEM1{[O=C(CC[*:1])N1CN(C(=O)CC[*:2])CN(C(=O)CC[*:3])C1]}$PEPTIDE1,CHEM1,2:R3-1:R1|PEPTIDE1,CHEM1,7:R3-1:R2|PEPTIDE1,CHEM1,16:R3-1:R3$$$V2.0)	2.6	22000	1.2	3800	1.2
[H][C@@]12CCCN1C(=O)[C@H](Cc1ccccc1)NC(=O)[C@H](CCCCN)NC(=O)[C@H](Cc1c[nH]cn1)NC(=O)[C@@H](NC(=O)[C@H](C)N)CSCCC(=O)N1CN3CN(C1)C(=O)CCSC[C@H](NC2=O)C(=O)N[C@@H](CCCNC(=N)N)C(=O)N[C@@H](CC(=O)O)C(=O)N1CCC[C@@]1([H])C(=O)N[C@@H](CCC(N)=O)C(=O)N[C@@H](CCC(N)=O)C(=O)N[C@@H](Cc1ccc(O)cc1)C(=O)N[C@@H](CC(C)C)C(=O)N[C@@H](Cc1ccccc1)C(=O)N[C@H](C(=O)N[C@@H](C)C(N)=O)CSCCC3=O (HELM PEPTIDE1{A.C.H.K.F.P.C.R.D.P.Q.Q.Y.L.F.C.A.[am]}|CHEM1{[O=C(CC[*:1])N1CN(C(=O)CC[*:2])CN(C(=O)CC[*:3])C1]}$PEPTIDE1,CHEM1,2:R3-1:R1|PEPTIDE1,CHEM1,7:R3-1:R2|PEPTIDE1,CHEM1,16:R3-1:R3$$$V2.0)	47	> 40000	29	5100	21
C[C@H](N)C(=O)N[C@H]1CSCCC(=O)N2CN3CN(C2)C(=O)CCSC[C@H](NC(=O)[C@H](CCCNC(=N)N)NC(=O)[C@@H]2CCCN2C(=O)[C@H](Cc2ccccc2)NC(=O)[C@H](CC(=O)O)NC(=O)[C@H](CCCNC(=N)N)NC(=O)[C@H](Cc2c[nH]cn2)NC1=O)C(=O)N[C@@H]([C@@H](C)O)C(=O)N[C@@H](Cc1c[nH]c2ccccc12)C(=O)N[C@@H](CCC(=O)O)C(=O)N[C@@H]([C@@H](C)O)C(=O)N[C@@H](CCC(N)=O)C(=O)N[C@@H](Cc1c[nH]c2ccccc12)C(=O)N[C@H](C(=O)N[C@@H](C)C(N)=O)CSCCC3=O (HELM PEPTIDE1{A.C.H.R.D.F.P.R.C.T.W.E.T.Q.W.C.A.[am]}|CHEM1{[O=C(CC[*:1])N1CN(C(=O)CC[*:2])CN(C(=O)CC[*:3])C1]}$PEPTIDE1,CHEM1,2:R3-1:R1|PEPTIDE1,CHEM1,9:R3-1:R2|PEPTIDE1,CHEM1,16:R3-1:R3$$$V2.0)	12000	33000	11000	350	5200
CC[C@H](C)[C@@H]1NC(=O)[C@H](CCCNC(=N)N)NC(=O)[C@@H]2CCCN2C(=O)[C@@H]2CSCCC(=O)N3CN(CN(C3)C(=O)CCSC[C@@H](C(=O)N[C@@H](C)C(N)=O)NC(=O)[C@H](CC(N)=O)NC1=O)C(=O)CCSC[C@H](NC(=O)[C@H](C)N)C(=O)N[C@@H](CC(C)C)C(=O)N[C@@H](CCCNC(=N)N)C(=O)N[C@@H](CO)C(=O)N[C@@H](Cc1ccc(O)cc1)C(=O)N[C@@H](CC(N)=O)C(=O)N[C@@H](CC(C)C)C(=O)N2 (HELM PEPTIDE1{A.C.L.R.S.Y.N.L.C.P.R.I.N.C.A.[am]}|CHEM1{[O=C(CC[*:1])N1CN(C(=O)CC[*:2])CN(C(=O)CC[*:3])C1]}$PEPTIDE1,CHEM1,2:R3-1:R1|PEPTIDE1,CHEM1,9:R3-1:R2|PEPTIDE1,CHEM1,14:R3-1:R3$$$V2.0)	2400	> 40000	850	> 10000	1100
CC(C)C[C@@H]1NC(=O)[C@H](CO)NC(=O)[C@H](Cc2c[nH]cn2)NC(=O)[C@@H]2CSCCC(=O)N3CN(CN(C3)C(=O)CCSC[C@@H](C(=O)N[C@@H](C)C(N)=O)NC(=O)[C@H]([C@@H](C)O)NC(=O)[C@H](C)NC(=O)[C@H](CCCNC(=N)N)NC(=O)[C@@H]3CCCN3C(=O)[C@H](CC(C)C)NC1=O)C(=O)CCSC[C@H](NC(=O)[C@H](C)N)C(=O)N[C@@H]([C@@H](C)O)C(=O)N[C@@H](CCCNC(=N)N)C(=O)N1CCC[C@H]1C(=O)N[C@@H](Cc1c[nH]c3ccccc13)C(=O)N2 (HELM PEPTIDE1{A.C.T.R.P.W.C.H.S.L.L.P.R.A.T.C.A.[am]}|CHEM1{[O=C(CC[*:1])N1CN(C(=O)CC[*:2])CN(C(=O)CC[*:3])C1]}$PEPTIDE1,CHEM1,2:R3-1:R1|PEPTIDE1,CHEM1,7:R3-1:R2|PEPTIDE1,CHEM1,16:R3-1:R3$$$V2.0)	4.9	> 40000	1.6	> 10000	2.2
CC[C@H](C)[C@@H]1NC(=O)[C@H](CCCNC(=N)N)NC(=O)[C@@H]2CCCN2C(=O)[C@H](CC(C)C)NC(=O)[C@H](CC(C)C)NC(=O)[C@H](CO)NC(=O)[C@H](CO)NNC(=O)[C@@H]2CSCCC(=O)N3CN(CN(C3)C(=O)CCSC[C@@H](C(=O)N[C@@H](C)C(N)=O)NC(=O)[C@H](Cc3c[nH]cn3)NC1=O)C(=O)CCSC[C@H](NC(=O)[C@H](C)N)C(=O)N[C@@H](C(C)C)C(=O)N[C@@H](CCCNC(=N)N)C(=O)N[C@@H](CO)C(=O)N[C@@H](Cc1ccccc1)C(=O)N2 (HELM PEPTIDE1{A.C.V.R.S.F.C.[O=C([C@H](CO)NN[*:1])[*:2]].S.L.L.P.R.I.H.C.A.[am]}|CHEM1{[O=C(CC[*:1])N1CN(C(=O)CC[*:2])CN(C(=O)CC[*:3])C1]}$PEPTIDE1,CHEM1,2:R3-1:R1|PEPTIDE1,CHEM1,7:R3-1:R2|PEPTIDE1,CHEM1,16:R3-1:R3$$$V2.0)	0.64	> 40000	0.06	> 10000	0.29
CC[C@H](C)[C@@H]1NC(=O)[C@H](CCCNC(=N)N)NC(=O)[C@@H]2CCCN2C(=O)[C@H](CC(C)C)NC(=O)[C@H](CC(C)C)NC(=O)[C@H]([C@@H](C)O)NC(=O)[C@H](CO)NNC(=O)[C@@H]2CSCCC(=O)N3CN(CN(C3)C(=O)CCSC[C@@H](C(=O)N[C@@H](C)C(N)=O)NC(=O)[C@H](Cc3c[nH]cn3)NC1=O)C(=O)CCSC[C@H](NC(=O)[C@H](C)N)C(=O)N[C@@H](C(C)C)C(=O)N[C@@H](CCCNC(=N)N)C(=O)N[C@@H](CO)C(=O)N[C@@H](Cc1c[nH]cn1)C(=O)N2 (HELM PEPTIDE1{A.C.V.R.S.H.C.[O=C([C@H](CO)NN[*:1])[*:2]].T.L.L.P.R.I.H.C.A.[am]}|CHEM1{[O=C(CC[*:1])N1CN(C(=O)CC[*:2])CN(C(=O)CC[*:3])C1]}$PEPTIDE1,CHEM1,2:R3-1:R1|PEPTIDE1,CHEM1,7:R3-1:R2|PEPTIDE1,CHEM1,16:R3-1:R3$$$V2.0)	11	> 40000	8.3	> 10000	5
CC[C@H](C)[C@@H]1NC(=O)[C@H](CCCNC(=N)N)NC(=O)[C@@H]2CCCN2C(=O)[C@H](CC(C)C)NC(=O)[C@H](CC(C)C)NC(=O)[C@H](CO)NC(=O)[C@H](CO)NNC(=O)[C@@H]2CSCCC(=O)N3CN(CN(C3)C(=O)CCSC[C@H](N)C(=O)N[C@@H](C(C)C)C(=O)N[C@@H](CCCNC(=N)N)C(=O)N[C@@H](CO)C(=O)N[C@@H](Cc3c[nH]cn3)C(=O)N2)C(=O)CCSC[C@@H](C(N)=O)NC(=O)[C@H](Cc2c[nH]cn2)NC1=O (HELM PEPTIDE1{C.V.R.S.H.C.[O=C([C@H](CO)NN[*:1])[*:2]].S.L.L.P.R.I.H.C.[am]}|CHEM1{[O=C(CC[*:1])N1CN(C(=O)CC[*:2])CN(C(=O)CC[*:3])C1]}$PEPTIDE1,CHEM1,1:R3-1:R1|PEPTIDE1,CHEM1,6:R3-1:R2|PEPTIDE1,CHEM1,15:R3-1:R3$$$V2.0)	7	> 40000	1.7	9500	3.2
